Columns and labels:
Zone of skin [1] = test: fCmax in Staphylococcus aureus infected […] SKH1 mouse skin at 50 mg/kg, sc; assay type: ADME, organism-based; set-up: dose 50 mg/kg, route subcutaneous; details: in vivo
Pseudomonas aeruginosa [2] = test: Antimicrobial activity against Pseudomonas aeruginosa OC 4354 infected in immunocompromized SKH1 mouse assessed as log change in bacterial colony forming unit at 100 mg/kg/day, sc; assay type: functional; details: route subcutaneous
Procedure, shortened: (§1)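 Female SKH1 hairless mice made neutropenic with ip cyclophosphamide (150 mg/kg 5 days and 100 mg/kg 1 day before infection). 0.2 ml s.c. Cytodex bead (0.1% vol/vol) inoculum in BHI: OC 4351 left flank, OC 4354 right flank. Drug s.c. at 1, 3, 25, 27 h postinfection. Killed at 48 h; skin homogenised in saline, plated on TSA 18 h 37°C; Δlog CFU/g versus inoculum. 5 mice/dose, run twice.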

[3] = fT>MIC in Pseudomonas aeruginosa OC 4351 infected sc dosed SKH1 mouse administered in 24 hrs dosing interval; assay type: functional
Staphylococcus aureus [4] = test: Antimicrobial activity against methicillin-resistant Staphylococcus aureus OC 8525 infected immunocompetent SKH1 mouse assessed as lesion volume at 25 mg/kg/day, sc measured after 48 hrs postinfection (reference value: 1535 mm3); details: route subcutaneous
Zone of skin [5] = test: fCmax in immunocompromized SKH1 mouse skin at 50 mg/kg, sc; assay type: ADME, organism-based; set-up: dose 50 mg/kg, route subcutaneous; details: in vivo
Procedure, shortened: (§2)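 Female SKH1 hairless mice, immunocompetent or cyclophosphamide-neutropenic, infected s.c. with MRSA OC 8525 or P. aeruginosa OC 4354 on the Cytodex beads (left flank), sterile beads on the right. Single dose 24 h later: s.c. at the nape, or linezolid 50 mg/kg oral. Plasma and skin (DMSO homogenate) sampled over time, HPLC with diode array.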

Zone of skin [6] = test: fAUC (0-infinity) in immunocompetent SKH1 mouse skin at 50 mg/kg, sc; assay type: ADME, organism-based; set-up: dose 50 mg/kg, route subcutaneous; details: in vivo; procedure, shortened: as §2
Plasma [7] = test: fAUC (0-infinity) in immunocompetent SKH1 mouse plasma at 12.5 mg/kg, sc; assay type: ADME, organism-based; set-up: dose 12.5 mg/kg, route subcutaneous; details: in vivo; procedure, shortened: as §2
Zone of skin [8] = test: fCmax in immunocompetent SKH1 mouse skin at 50 mg/kg, sc; assay type: ADME, organism-based; set-up: dose 50 mg/kg, route subcutaneous; details: in vivo; procedure, shortened: as §2
[9] = fT>MIC in Staphylococcus aureus OC 8525 infected sc dosed SKH1 mouse administered in 24 hrs dosing interval; assay type: functional
Procedure, shortened: (§3)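 Plasma levels came from female hairless SKH1 mice given single s.c. doses at the nape 24 h after flank s.c. infection with Cytodex beads. S. aureus work used immunocompetent mice. P. aeruginosa work used mice made neutropenic with cyclophosphamide i.p., 150 mg/kg at day −5 and 100 mg/kg at day −1. Drug assayed by HPLC with diode-array detection. Noncompartmental analysis.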

[10] = Tmax in immunocompetent SKH1 mouse plasma at 12.5 mg/kg, sc; assay type: ADME, organism-based; set-up: dose 12.5 mg/kg, route subcutaneous; procedure, shortened: as §2
[11] = Tmax in Staphylococcus aureus infected immunocompetent SKH1 mouse skin at 50 mg/kg, sc; assay type: ADME, organism-based, Zone of skin; set-up: dose 50 mg/kg, route subcutaneous; procedure, shortened: as §2
Staphylococcus aureus [12] = test: Antimicrobial activity against methicillin-susceptible Staphylococcus aureus OC 4172 assessed as inhibition of growth by broth microdilution method; assay type: functional
Pseudomonas aeruginosa [13] = test: Antimicrobial activity against Pseudomonas aeruginosa OC 4351 infected in immunocompromized SKH1 mouse assessed as log change in bacterial colony forming units at 25 mg/kg/day, sc; assay type: functional; details: route subcutaneous; procedure, shortened: as §1
Staphylococcus aureus [14] = test: Antimicrobial activity against methicillin-resistant Staphylococcus aureus OC 8525 infected immunocompetent SKH1 mouse assessed as lesion volume at 6.2 mg/kg/day, sc measured after 48 hrs postinfection (reference value: 1535 mm3); details: route subcutaneous
Staphylococcus aureus [15] = test: Antimicrobial activity against methicillin-susceptible Staphylococcus aureus Smith OC 4172 infected immunocompetent SKH1 mouse assessed as lesion volume at 1.6 mg/kg/day, sc measured after 48 hrs postinfection (reference value: 1181 mm3); details: route subcutaneous
Plasma [16] = test: fCmax in immunocompetent SKH1 mouse plasma at 50 mg/kg, sc; assay type: ADME, organism-based; set-up: dose 50 mg/kg, route subcutaneous; details: in vivo; procedure, shortened: as §2
Pseudomonas aeruginosa [17] = test: Antimicrobial activity against Pseudomonas aeruginosa OC 4351 infected in immunocompromized SKH1 mouse assessed as lesion volume at 100 mg/kg/day, sc measured after 48 hrs postinfection (reference value: 2234 mm3); assay type: functional; details: route subcutaneous
Plasma [18] = test: fCmax in immunocompromized SKH1 mouse plasma at 50 mg/kg, sc; assay type: ADME, organism-based; set-up: dose 50 mg/kg, route subcutaneous; details: in vivo; procedure, shortened: as §2
[19] = Half life in immunocompetent SKH1 mouse plasma at 12.5 mg/kg, sc; assay type: ADME, organism-based; set-up: dose 12.5 mg/kg, route subcutaneous; procedure, shortened: as §2
Pseudomonas aeruginosa [20] = test: Antimicrobial activity against Pseudomonas aeruginosa OC 4354 infected in immunocompromized SKH1 mouse assessed as log change in bacterial colony forming unit at 25 mg/kg/day, sc; assay type: functional; details: route subcutaneous; procedure, shortened: as §1
Pseudomonas aeruginosa [21] = test: Antimicrobial activity against Pseudomonas aeruginosa OC 4351 assessed as inhibition of growth by broth microdilution method; assay type: functional
Pseudomonas aeruginosa [22] = test: Antimicrobial activity against Pseudomonas aeruginosa OC 4354 infected in immunocompromized SKH1 mouse assessed as lesion volume at 1.6 mg/kg/day, sc measured after 48 hrs postinfection (reference value: 2195 mm3); assay type: functional; details: route subcutaneous
Pseudomonas aeruginosa [23] = test: Antimicrobial activity against Pseudomonas aeruginosa OC 4354 infected in immunocompromized SKH1 mouse assessed as log change in bacterial colony forming unit at 6.2 mg/kg/day, sc; assay type: functional; details: route subcutaneous; procedure, shortened: as §1
Staphylococcus aureus [24] = test: Antimicrobial activity against methicillin-resistant Staphylococcus aureus OC 8525 infected immunocompetent SKH1 mouse assessed as lesion volume at 1.6 mg/kg/day, sc measured after 48 hrs postinfection (reference value: 1535 mm3); details: route subcutaneous
[25] = Half life in Staphylococcus aureus infected immunocompetent SKH1 mouse skin at 50 mg/kg, sc; assay type: ADME, organism-based, Zone of skin; set-up: dose 50 mg/kg, route subcutaneous; procedure, shortened: as §2
[26] = Half life in immunocompromized SKH1 mouse skin at 50 mg/kg, sc; assay type: ADME, organism-based, Zone of skin; set-up: dose 50 mg/kg, route subcutaneous; procedure, shortened: as §2
Pseudomonas aeruginosa [27] = test: Antimicrobial activity against Pseudomonas aeruginosa OC 4354 infected in immunocompromized SKH1 mouse assessed as lesion volume at 25 mg/kg/day, sc measured after 48 hrs postinfection (reference value: 2195 mm3); assay type: functional; details: route subcutaneous
Pseudomonas aeruginosa [28] = test: Antimicrobial activity against Pseudomonas aeruginosa OC 4351 infected in immunocompromized SKH1 mouse assessed as lesion volume at 6.2 mg/kg/day, sc measured after 48 hrs postinfection (reference value: 2234 mm3); assay type: functional; details: route subcutaneous
Zone of skin [29] = test: fCmax in Staphylococcus aureus infected immunocompetent SKH1 mouse skin at 50 mg/kg, sc; assay type: ADME, organism-based; set-up: dose 50 mg/kg, route subcutaneous; details: in vivo; procedure, shortened: as §2
Staphylococcus aureus [30] = test: Antimicrobial activity against methicillin-resistant Staphylococcus aureus OC 8525 assessed as inhibition of growth by broth microdilution method; assay type: functional
[31] = fT>MIC in Staphylococcus aureus OC 4172 infected sc dosed SKH1 mouse administered in 24 hrs dosing interval; assay type: functional; procedure, shortened: as §3
[32] = Half life in immunocompetent SKH1 mouse plasma at 50 mg/kg, sc; assay type: ADME, organism-based; set-up: dose 50 mg/kg, route subcutaneous

Question: With `Nc1nc(/C(=N/O)C(=O)N[C@@H]2C(=O)N3C(C(=O)O)=C(/C=C4\CCN([C@@H]5CCNC5)C4=O)CS[C@H]23)ns1` [CEFTOBIPROLE] as the molecule, how does the fCmax (Zone of skin [1]) read?
Answer: Its fCmax is 9 µg/g.

Question: What about the deltalog10CFU (Pseudomonas aeruginosa [2]) of the same molecule?
Answer: The deltalog10CFU was -1.4.

Question: And the “fT>MIC” value [3]?
Answer: Its value is 9.1%.

Question: And the Activity (Staphylococcus aureus [4])?
Answer: The Activity was 642 mm3.

Question: What about the fCmax (Zone of skin [5]) of the same molecule?
Answer: Its fCmax is 17 µg/g.

Question: What about the fAUC (Zone of skin [6]) of the same molecule?
Answer: The fAUC was 668 µg·min/mL.

Question: And the fAUC (Plasma [7])?
Answer: The fAUC was 481 µg·min/mL.

Question: What about the fCmax (Zone of skin [8]) of the same molecule?
Answer: Its fCmax is 17 µg/g.

Question: And the “fT>MIC” value [9]?
Answer: Its value is 13.8%.

Question: And the Tmax [10]?
Answer: Its Tmax is 7.5 min.

Question: And the Tmax [11]?
Answer: Its Tmax is 15 min.

Question: And the MIC (Staphylococcus aureus [12])?
Answer: The MIC was 0.25 µg/mL.

Question: What about the deltalog10CFU (Pseudomonas aeruginosa [13]) of the same molecule?
Answer: The deltalog10CFU was -0.9.

Question: And the Activity (Staphylococcus aureus [14])?
Answer: Its Activity is 896 mm3.

Question: What about the Activity (Staphylococcus aureus [15]) of the same molecule?
Answer: Its Activity is 937 mm3.

Question: And the fCmax (Plasma [16])?
Answer: Its fCmax is 66 µg/mL.

Question: What about the Activity (Pseudomonas aeruginosa [17]) of the same molecule?
Answer: The Activity was 389 mm3.

Question: What about the fCmax (Plasma [18]) of the same molecule?
Answer: The fCmax was 69 µg/mL.

Question: And the half-life [19]?
Answer: Its half-life is 17 min.

Question: What about the deltalog10CFU (Pseudomonas aeruginosa [20]) of the same molecule?
Answer: The deltalog10CFU was -1.3.

Question: And the MIC (Pseudomonas aeruginosa [21])?
Answer: The MIC was 4 µg/mL.

Question: And the Activity (Pseudomonas aeruginosa [22])?
Answer: The Activity was 1833 mm3.

Question: What about the deltalog10CFU (Pseudomonas aeruginosa [23]) of the same molecule?
Answer: Its deltalog10CFU is -0.4.

Question: And the Activity (Staphylococcus aureus [24])?
Answer: The Activity was 1058 mm3.

Question: What about the half-life [25] of the same molecule?
Answer: The half-life was 15 min.

Question: What about the half-life [26] of the same molecule?
Answer: Its half-life is 30 min.

Question: What about the Activity (Pseudomonas aeruginosa [27]) of the same molecule?
Answer: The Activity was 580 mm3.

Question: And the Activity (Pseudomonas aeruginosa [28])?
Answer: The Activity was 847 mm3.

Question: What about the fCmax (Zone of skin [29]) of the same molecule?
Answer: Its fCmax is 13 µg/g.

Question: What about the MIC (Staphylococcus aureus [30]) of the same molecule?
Answer: The MIC was 1 µg/mL.

Question: And the “fT>MIC” value [31]?
Answer: The value was over 17%.

Question: And the half-life [32]?
Answer: Its half-life is 13 min.

Reference: ChEMBL document CHEMBL1212762, “In vivo activity of ceftobiprole in murine skin infections due to Staphylococcus aureus and Pseudomonas aeruginosa” (Antimicrob Agents Chemother, 2010)
